In the library only some 2.5% were active in any assay of this set; here they are far more common.
MT1-MMP txn act: MT1-MMP promoter transcription activation. HT1080 MT1-MMP promoter luciferase reporter, luminescence, overnight; hits give high values. activation factor at 10 µM. 86,000 compounds, 0.16% hits. AID 750;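 active = activation factor of at least 2 for MT1-MMP transcription at 10 µM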
PKA inh: PKA (human) kinase inhibition. P17612. PKA Kemptide phosphorylation, Kinase-Glo ATP luminescence. inhibition, % at 6 µM. 65,000 compounds, 0.1% hits;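 active = inhibition above the screen-wide mean inhibition plus 3 SD, cut at about 21% in these data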
ROCK2 inh: inhibitors of human Rho kinase 2 | O75116 | purified ROCK2, Kinase-Glo ATP depletion luminescence | inhibition, % at 6 µM | 60,000 compounds, 0.35% hits | AID 604;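 active = inhibition above the screen-wide mean inhibition plus 3 SD, cut at about 18% in these data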;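 note: plate controls were DMSO wells for no effect and Y-27632 control wells after no-enzyme background subtraction for full effect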
Target sequence (O75116 whole entry, looked up): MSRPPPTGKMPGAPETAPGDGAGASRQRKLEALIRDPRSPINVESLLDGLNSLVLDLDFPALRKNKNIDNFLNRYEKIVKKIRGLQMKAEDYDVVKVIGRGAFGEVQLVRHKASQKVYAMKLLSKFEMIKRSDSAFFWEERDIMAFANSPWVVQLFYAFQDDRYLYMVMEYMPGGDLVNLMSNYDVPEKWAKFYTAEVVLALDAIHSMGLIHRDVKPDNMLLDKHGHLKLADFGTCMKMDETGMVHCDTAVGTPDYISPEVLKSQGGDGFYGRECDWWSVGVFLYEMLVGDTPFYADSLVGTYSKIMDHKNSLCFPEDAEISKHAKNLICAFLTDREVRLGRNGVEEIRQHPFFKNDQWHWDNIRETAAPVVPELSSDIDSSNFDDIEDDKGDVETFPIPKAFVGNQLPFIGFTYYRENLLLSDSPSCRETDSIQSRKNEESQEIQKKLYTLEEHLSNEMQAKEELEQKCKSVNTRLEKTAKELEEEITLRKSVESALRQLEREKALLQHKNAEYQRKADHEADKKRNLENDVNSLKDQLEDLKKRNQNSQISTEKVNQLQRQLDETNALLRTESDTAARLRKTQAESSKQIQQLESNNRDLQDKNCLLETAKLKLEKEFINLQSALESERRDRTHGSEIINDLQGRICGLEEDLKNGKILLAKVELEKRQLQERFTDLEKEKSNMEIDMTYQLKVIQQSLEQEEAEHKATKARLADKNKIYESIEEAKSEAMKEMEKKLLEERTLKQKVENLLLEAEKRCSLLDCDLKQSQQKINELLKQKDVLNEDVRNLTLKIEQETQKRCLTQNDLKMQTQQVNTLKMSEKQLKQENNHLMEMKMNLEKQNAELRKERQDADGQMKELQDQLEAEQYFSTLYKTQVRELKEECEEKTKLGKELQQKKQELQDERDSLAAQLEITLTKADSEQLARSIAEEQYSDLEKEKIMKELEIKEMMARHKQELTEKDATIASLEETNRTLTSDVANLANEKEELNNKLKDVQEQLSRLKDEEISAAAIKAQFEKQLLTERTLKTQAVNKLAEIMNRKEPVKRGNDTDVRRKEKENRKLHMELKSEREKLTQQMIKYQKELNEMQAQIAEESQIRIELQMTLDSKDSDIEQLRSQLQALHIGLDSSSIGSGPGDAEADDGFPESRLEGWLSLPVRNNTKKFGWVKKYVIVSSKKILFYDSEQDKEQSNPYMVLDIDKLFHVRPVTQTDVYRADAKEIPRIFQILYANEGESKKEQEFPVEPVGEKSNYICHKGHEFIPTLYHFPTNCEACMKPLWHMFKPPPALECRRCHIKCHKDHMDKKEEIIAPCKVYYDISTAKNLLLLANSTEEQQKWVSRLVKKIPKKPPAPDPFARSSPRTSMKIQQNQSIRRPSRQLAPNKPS
RORA act: RORA (human) activation | P35398 | CHO-K1 Gal4-RORA LBD luciferase reporter, luminescence; percent increase over mock-subtracted basal signal | activation, % at 10 µM | 65,000 compounds, 1.5% hits;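 active = activation above the mean of all tested compounds plus 3 SD, cut at about 49% in these data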;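 note: 0% = DMSO-treated RORA cells and 100% = added signal equal to DMSO minus mock-transfected cells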
JNK3 inh: blocks human JNK3 kinase activity; AID 746; 60,000 compounds, 0.61% hits; inhibition, % at 8 µM; purified JNK3 kinase activity, HTS; P53779; in the data active = inhibition above about 17%;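 note: 0% = DMSO and 100% = reference inhibitor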
SF1 activator: activates the human nuclear receptor SF-1; CHO-K1 Gal4-SF-1 LBD luciferase reporter; % increase over DMSO SF-1-specific signal; activation, % at 10 µM; 65,000 compounds, 1.9% hits; Q13285; AID 522;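 active = activation above the mean activation of all tested compounds plus 3 SD, cut at about 50% in these data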
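material = CHO-K1 cells with Gal4–hSF-1 LBD chimera plus Gal4-driven luciferase | compound = 10 µM single point, 1% DMSO | incubation = 20 h compound exposure at 37 °C after 1 h cell settling | measured by = SteadyLite luciferase luminescence | evaluation = percent activation relative to DMSO median and mock-transfected background | control set = DMSO negative control and −SF1 background wells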
Active calls of the source: *.

How did COc1ccccc1N1CCN(C(=O)CSc2ncccc2-c2nc3ccccc3[nH]2)CC1 do in these assays?
MT1-MMP txn act: 1.2; PKA inh: 7.2; RORA act: -8.5; SF1 activator: -6.9

Results for O=C(Nc1ccc(-c2nc3cccnc3s2)cc1)c1ccco1 ?
MT1-MMP txn act: 1.9; PKA inh: 7.0; ROCK2 inh: 4.5; RORA act: 25.4; JNK3 inh: 22.7*; SF1 activator: 14.2

What do the screens show for `Cc1c(O)ccc2c3c(c(=O)oc12)CCCC3`?
MT1-MMP txn act: 0.9; PKA inh: 4.5; ROCK2 inh: 2.7; RORA act: -8.2; JNK3 inh: 0.7; SF1 activator: -9.5

Results for CCOC(=O)c1sc(NC(=O)c2cccs2)cc1C ?
MT1-MMP txn act: 1.5; PKA inh: 3.3; ROCK2 inh: -4.2; RORA act: 26.1; JNK3 inh: 14.1; SF1 activator: 27.0

How did Cc1ccc(-n2c(C)cc(C(=O)COC(=O)c3c(C)noc3C)c2C)cc1 do in these assays?
MT1-MMP txn act: 1.3; PKA inh: 3.6; ROCK2 inh: 0.9; RORA act: 1.9; JNK3 inh: 5.6; SF1 activator: 78.8*

Results for Cc1nc(NC(=O)c2ccccc2)sc1-c1csc(N)n1 ?
MT1-MMP txn act: 1.3; PKA inh: 1.6; ROCK2 inh: 2.2; RORA act: 80.6*; JNK3 inh: 8.9; SF1 activator: 32.3

What do the screens show for `COc1ccc(-c2cn3c(C)c(C(=O)NCCN4CCOCC4)sc3n2)cc1`?
MT1-MMP txn act: 1.3; PKA inh: 4.2; ROCK2 inh: 5.2; RORA act: -11.0; JNK3 inh: -4.0; SF1 activator: 9.9

Results for COc1ccc(-c2noc(Cc3cccs3)n2)cc1 ?
MT1-MMP txn act: 1.5; PKA inh: -11.3; ROCK2 inh: -2.9; RORA act: 56.9*; JNK3 inh: -7.7; SF1 activator: 42.0

What do the screens show for `CC(=O)Nc1ccc2nc(-c3ccccn3)[nH]c2c1`?
MT1-MMP txn act: 1.3; PKA inh: -1.1; ROCK2 inh: -6.6; RORA act: 65.0*; JNK3 inh: 2.8; SF1 activator: 47.5

What do the screens show for `CC1(C)Cc2c(c(-c3ccco3)nc3n[nH]c(N)c23)CO1`?
MT1-MMP txn act: 1; PKA inh: 30.6*; ROCK2 inh: 1.6; RORA act: 8.3; JNK3 inh: -2.9; SF1 activator: 7.7

How did CCC(=O)Nc1ccc(NC(=O)c2ccco2)c(OC)c1 do in these assays?
MT1-MMP txn act: 1.4; PKA inh: 11.5; ROCK2 inh: 10.1; RORA act: 45.0; JNK3 inh: 6.6; SF1 activator: 12.4

What do the screens show for `O=C(Oc1cccc2c(=O)[nH]ccc12)c1ccccc1`?
MT1-MMP txn act: 1.2; PKA inh: 1.7; ROCK2 inh: 18.2*; RORA act: 3.9; JNK3 inh: 16.1; SF1 activator: -0.7

Results for COC(=O)c1ccc(C(/C=C/[C@@H](C)C(=O)NCCc2c[nH]c3ccccc23)NC(=O)OCc2ccccc2)cc1 (stereo not given in full) ?
MT1-MMP txn act: 1.1

What do the screens show for `CCCCSc1nnc(-c2ccccc2N)c(=O)[nH]1`?
MT1-MMP txn act: 1.8; PKA inh: 0.6; ROCK2 inh: -2.7; RORA act: 57.8*; JNK3 inh: -5.8; SF1 activator: 35.1

How did O=C(NCc1ccc2c(c1)OCO2)c1c[nH]c2ccc(S(=O)(=O)N3CCOCC3)cc2c1=O do in these assays?
MT1-MMP txn act: 1.1; PKA inh: -1.7; ROCK2 inh: -0.5; RORA act: -14.7; JNK3 inh: -1.3; SF1 activator: -7.5

How did Cc1ccc2nc(-c3ccc(NC(=O)c4ccco4)cc3)[nH]c2c1 do in these assays?
MT1-MMP txn act: 1.3; PKA inh: 2.2; ROCK2 inh: 4.9; RORA act: 31.0; JNK3 inh: 6.0; SF1 activator: 50.1*

How did O=C(CCN1C(=O)c2ccccc2C1=O)Nc1ccc(F)cc1 do in these assays?
MT1-MMP txn act: 0.9; PKA inh: 1.5; ROCK2 inh: 1.0; RORA act: 9.2; JNK3 inh: 2.9; SF1 activator: -4.5

Results for CC(C)CC(=O)Nc1ccc2oc(-c3cccnc3)nc2c1 ?
MT1-MMP txn act: 1.5; PKA inh: -7.8; ROCK2 inh: -2.4; RORA act: 46.0; JNK3 inh: 5.3; SF1 activator: 31.9

What do the screens show for `Cc1ccc(S(=O)(=O)N(CCC#N)CCN2CCCC2)cc1`?
MT1-MMP txn act: 1.2; PKA inh: 11.9; ROCK2 inh: 6.3; RORA act: -8.0; JNK3 inh: 4.8; SF1 activator: 1.7

How did CCC(=O)Nc1cccc(-c2nnc(SCC(=O)c3ccccc3)n2C)c1 do in these assays?
MT1-MMP txn act: 1.4; PKA inh: -2.0; ROCK2 inh: -3.6; RORA act: 61.0*; JNK3 inh: 2.2; SF1 activator: 43.5

How did c1ccc2c3c([nH]c2c1)-c1[nH]ncc1CC3 do in these assays?
MT1-MMP txn act: 1.6; PKA inh: -3.9; ROCK2 inh: 3.2; RORA act: -10.5; JNK3 inh: 54.4*; SF1 activator: 22.4

High-throughput results: PubChem BioAssay, several laboratories
